Molecules are shown by their SMILES.

One series concerns OVCA432 cells. The experiment in a line: Immunoblot analysis. In kind it is cell-based, human. (Immunoblotting shows a protein as a band on a membrane.)
Series [1] deals with OVCAR3 cells. Nature of the series: Immunoblot analysis with densitometry. The following applies: for ERK activation (phosphorylated ERK) / p53 expression: OVCAR3, 100 nM; for p53 expression: 72 h; for Bcl-xL expression / Cleaved PARP level / Cleaved caspase 3 level / Mcl-1 expression / p21 protein expression: OVCAR3, western blot densitometry. In kind it is cell-based, human. In outline: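 OVCAR3 cells exposed to test compound (100 nM, 72 h). Lysed in RIPA buffer on ice for 15 min, then spun at 14,000 g, 4 °C, 15 min. Protein quantified by BCA; 25 μg per lane run on SDS-PAGE and transferred to PVDF. Blocked in 5% milk/TBST for 1 h at RT, primary antibody overnight at 4 °C, secondary 30 min. Chemiluminescent detection, ImageJ densitometry, n = 3.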

The next series has as its system hERG channels. The conditions noted are these: cited from earlier work.
The subject of series [2] is OVCAR3 cells. Nature of the series: Cell cycle assay. In kind it is cell-based, human. The following applies: OVCAR3, 72 h.
Series [3] has as its system MOE^HIGH murine oviductal epithelial cells. The experiment in a line: Cell viability assay. The conditions noted are these: Mus musculus, 72 h, read-out: IC50 against MOE^HIGH. The series is classed as cell-based.
Series [4] concerns MOE^LOW murine oviductal epithelial cells. The experiment in a line: Cell viability assay. The conditions noted are these: Mus musculus, 72 h, read-out: IC50 against MOE^LOW. In kind it is cell-based.
Series [5] has as its system OVSAHO cells. The experiment in a line: Immunoblot analysis with densitometry. The series is classed as cell-based, human. The following applies: for ERK activation (phosphorylated ERK): 100 nM; for p21 protein expression: western blot; for Cleaved PARP expression level: western blot densitometry.
Series [6] deals with OVCAR3 cells. The experiment in a line: Soft agar colony formation assay. In kind it is cell-based, human. The following applies: OVCAR3, 21 days, vs DMSO control. Summed up: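 OVCAR3 cells, cultured in RPMI 1640 with 10% FBS, were suspended at 1.5 × 10^4 cells in 0.35% w/v top agar over a 0.5% w/v base agar layer. They were grown 21 days with the medium changed every three days. Colonies were imaged by microscopy and counted by image analysis. Three biological replicates.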

Series [7] concerns normal human colon CCD-112CoN cells. The following applies: cited from earlier work.
The test system of series [8] is OVCAR3 human ovarian cancer cells. The experiment in a line: Cell viability assay. The following applies: OVCAR-3, 72 h, read-out: IC50 against OVCAR3. The series is classed as cell-based.
The subject of series [9] is OVCAR3 ovarian cancer cells. The following applies: cited from earlier work.
In series [10] the test system is MDA-MB-231 breast cancer cells. The conditions noted are these: cited from earlier work.
For series [11], the system named is OVSAHO cells. The experiment in a line: Clonogenic assay. In kind it is cell-based, human. The conditions noted are these: 21 days, treated every three days. In outline: (§1)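 Cells in RPMI 1640 with 10% FBS were plated at 200 cells per 60 mm dish and grown 21 days. Test compound or solvent control was given every three days. Colonies were fixed with 4% (w/v) paraformaldehyde, stained with 0.04% (w/v) crystal violet for 30 min at room temperature, imaged and counted by image analysis. Three biological replicates.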

For another series, the system named is HT-29 colon cancer cells. The conditions noted are these: cited from earlier work.
Series [12] relates to Na^+/K^+-ATPase (adenosine 5′-triphosphatase from porcine cerebral cortex). Nature of the series: Na^+/K^+-ATPase activity assay. In kind it is biochemical. The following applies: various concentrations, 15 min at 37 °C. In outline: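 The Na+/K+-ATPase from porcine cerebral cortex, in assay buffer, was mixed with DMSO or test compound in DMSO, and ATP was added to start the reaction. After 15 min at 37 °C, ADP-Glo reagent stopped the reaction and depleted ATP over 40 min at room temperature. Detection reagent then converted ADP to ATP over 60 min, and ATP was read by luciferin/luciferase luminescence.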

In series [13] the test system is normal human peripheral blood mononuclear cells. The conditions noted are these: cited from earlier work.
Another series deals with KB nasopharyngeal cells. The following applies: cited from earlier work.
In series [14] the test system is OVSAHO cells. Nature of the series: Soft agar colony formation assay. The series is classed as cell-based, human. The conditions noted are these: 21 days, vs DMSO control. In outline:
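OVSAHO cells (1.5 × 104) suspended in 0.35% w/v agar over a 0.5% w/v base agar layer, with test compound or solvent control. Grown 21 days with medium changed every three days. Colonies imaged by microscopy and counted by image analysis; three biological replicates.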

In a further series the test system is OVCAR8 cells. Nature of the series: Cell viability assay. In kind it is cell-based. The following applies: Homo sapiens, OVCAR-8, 72 h, read-out: IC50 against OVCAR8.
The test system of series [15] is OVCAR3 cells. Nature of the series: Clonogenic assay. In kind it is cell-based, human. The following applies: OVCAR3, 21 days, treated every three days. In outline: as §1

In the case of `C[C@H]1O[C@@H](O[C@H]2[C@@H](O)C[C@H](O[C@H]3[C@@H](O)C[C@H](O[C@H]4CC[C@@]5(C)[C@H](CC[C@@H]6[C@@H]5CC[C@]5(C)[C@@H](C7=CC(=O)OC7)CC[C@]65O)C4)O[C@@H]3C)O[C@@H]2C)C[C@H](O)[C@@H]1O` [digitoxin, reference compound], the p53 expression result with OVCA432 cells was “decreased expression of p53”. In the series on OVCAR3 cells [1], the “ERK activation (phosphorylated ERK)” value is “induced activation of ERK”, the p53 expression result is reported as “disappearance of p53”, the Bcl-xL expression entry is “decrease in Bcl-xL after treatment was not statistically significant” and the “Cleaved PARP level” value is given as “significantly higher levels of cleaved PARP”. Further, in the series on OVCAR3 cells [1], the “Cleaved caspase 3 level” value is “significant increase in cleaved caspase 3”, the Mcl-1 expression entry is “expressed less Mcl-1 than control cells” and the p21 protein expression result is recorded as “expressed more p21 protein than the control”. Also, the “Interaction with hERG channels and hERG trafficking” value in the series on hERG channels was “reported to interact with hERG channels and hERG trafficking”. The Cell cycle distribution entry in the series with OVCAR3 cells [2] is “accumulation of cells in the G2/M phase”. The half-maximal inhibitory concentration (IC50) – broadly, the midpoint of a concentration-inhibition curve – in [3] is greater than 50 µM. In series [4], the IC50 was greater than 50 µM. Moreover, in the series on OVSAHO cells [5], the “ERK activation (phosphorylated ERK)” value is “induced activation of ERK”, the p21 protein expression result is listed as “significant increase in p21 expression” and the “Cleaved PARP expression level” value is given as “higher than the levels in control cells”.
Take `CO[C@H]1[C@H](O[C@H]2CC[C@]3(C=O)[C@H]4CC[C@]5(C)[C@@H](C6=CC(=O)OC6)CC[C@]5(O)[C@@H]4CC[C@]3(O)C2)O[C@H](C)[C@H](O)[C@@H]1OC` [(+)-strebloside, (+)-Strebloside]: the p53 expression result with OVCA432 cells was “decreased expression of p53”; in the series on OVCAR3 cells [1], “disappearance of p53”. Further, the “ERK activation (phosphorylated ERK)” value in the series with OVCAR3 cells [1] and with OVSAHO cells [5] was “induced activation of ERK” throughout. In addition, the Bcl-xL expression result with OVCAR3 cells [1] was “decrease in Bcl-xL after treatment was not statistically significant”. Besides, the “Cleaved PARP level” value with OVCAR3 cells [1] is reported as “significantly higher levels of cleaved PARP”. Moreover, the “Cleaved caspase 3 level” value in the series with OVCAR3 cells [1] is reported as “significant increase in cleaved caspase 3”. The Mcl-1 expression result in the series with OVCAR3 cells [1] is on record as “expressed less Mcl-1 than control cells”. Besides, the p21 protein expression result with OVCAR3 cells [1] was “expressed more p21 protein than the control”; in the series on OVSAHO cells [5], “significant increase in p21 expression”. Besides, the “Soft agar colony formation (anchorage-independent growth)” value is on record as “formed significantly less soft agar colonies than a DMSO control” in the series on OVCAR3 cells [6] and “no difference was detected” in the series on OVSAHO cells [14]. Also, the “Toxicity compared with digoxin” value in series [7] and in series [13] was “not as toxic as digoxin” throughout. Moreover, the IC50 in series [8] is 0.134 µM; in [3], greater than 50 µM; in series [4] it was greater than 50 µM; in the series with OVCAR8 cells it was 0.0911 µM. Moreover, the “In vivo potency in hollow fiber assay” value in [9] and in series [10] was “significant potency in vivo” each time. In addition, the 2D colony formation entry in the series with OVSAHO cells [11] and in the series on OVCAR3 cells [15] was “neither OVCAR3 nor OVSAHO cells formed colonies” in each case. The Cytotoxicity result in the series on HT-29 colon cancer cells and with KB nasopharyngeal cells was “potent cytotoxicity” throughout. Moreover, the “Inhibition of Na^+/K^+-ATPase activity” value in [12] was “inhibited Na^+/K^+-ATPase activity in a concentration-dependent manner”. For the same molecule, the Cell cycle distribution entry with OVCAR3 cells [2] is listed as “induced an accumulation of cells in the G2/M phase”. For the same molecule, in the series with OVSAHO cells [5], the “Cleaved PARP expression level” value is on record as “higher than the levels in control cells”.

The record behind these values is PMC5768141 (Journal of natural products, 2017).
